According to article PMC2913304 (Pharmaceutical research, 2008):
Where two headings read alike, the source gives them in different places. Non-standard residues stand in square brackets, D forms with d. Residues, ends and D or L forms follow the SMILES beside them. Sar = CNCC(=O)O

How the values were obtained:
[1] = test system: SKPT cells; assay: Effect of potential inhibitors on apical uptake of carnosine; type: in vitro ADME, rat; conditions: 15-min uptake, apical pH 6.0; for reduction of apical uptake of carnosine: inhibitor 1 and 2 mM
Summary of the method: (§1)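 Measured 15-min uptake at 37°C of [3H]substrate (with [14C]mannitol correction) from the apical or basolateral side, co-incubated with or without test compounds (PEPT2 and PHT1 substrates, unlabelled substrate, a cephalosporin). Apical buffer was pH 6.0 and basolateral pH 7.4. Test compounds were 1 mM for basolateral uptake. Results were compared with control by ANOVA and Dunnett's test. n=3–6.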

[2] = test system: SKPT cells; conditions: cited from earlier work
[3] = test system: SKPT cells; assay: Effect of potential inhibitors on basolateral uptake of carnosine; type: in vitro ADME, rat; conditions: inhibitor 1 mM; 15-min uptake, basolateral pH 7.4
Summary of the method: as §1

[4] = pKa and fractional ionization of carnosine; type: physicochemical
[5] = molecular target: T1, PEPT2 (Rattus norvegicus, UniProt Q63424); assay: Concentration-dependent apical uptake of carnosine; type: in vitro ADME; conditions: 1–500 µM carnosine, 15-min uptake, pH 6.0
T1 sequence (Q63424 1-729): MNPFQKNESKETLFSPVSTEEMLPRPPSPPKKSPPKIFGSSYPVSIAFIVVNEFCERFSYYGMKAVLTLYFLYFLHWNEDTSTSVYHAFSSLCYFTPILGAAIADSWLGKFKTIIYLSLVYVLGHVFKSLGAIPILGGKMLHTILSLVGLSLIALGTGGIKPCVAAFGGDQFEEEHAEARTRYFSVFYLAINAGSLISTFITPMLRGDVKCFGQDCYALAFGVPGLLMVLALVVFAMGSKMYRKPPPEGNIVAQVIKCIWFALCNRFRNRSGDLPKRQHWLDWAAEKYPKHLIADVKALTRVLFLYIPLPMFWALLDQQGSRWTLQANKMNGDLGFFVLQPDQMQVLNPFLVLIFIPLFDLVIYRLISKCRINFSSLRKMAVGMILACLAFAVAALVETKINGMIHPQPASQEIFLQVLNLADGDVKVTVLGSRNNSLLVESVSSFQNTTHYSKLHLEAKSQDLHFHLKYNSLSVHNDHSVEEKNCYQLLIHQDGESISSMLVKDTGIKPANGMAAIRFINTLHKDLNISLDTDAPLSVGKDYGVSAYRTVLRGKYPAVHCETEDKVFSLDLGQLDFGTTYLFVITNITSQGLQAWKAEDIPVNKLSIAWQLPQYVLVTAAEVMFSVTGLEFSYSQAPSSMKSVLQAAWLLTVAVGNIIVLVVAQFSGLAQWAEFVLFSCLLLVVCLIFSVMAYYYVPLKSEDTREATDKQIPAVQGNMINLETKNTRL

[6] = molecular target: T1, PEPT2; conditions: read-out: Km, PEPT2-mediated uptake; rat neonatal astrocytes; cited from earlier work
[7] = test system: SKPT cells; assay: Carnosine intracellular accumulation; type: in vitro ADME, rat
Summary of the method: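 Rat kidney proximal tubule cells (SV40-transformed) grown on collagen-coated filter inserts and used 4 days after seeding, with no antibiotics for the final 24 h and monolayer resistance checked. Cells were preincubated 10 min at 37°C with apical pH 6.0 and basolateral pH 7.4 buffer. 10 µM [3H]substrate plus [14C]mannitol was added to one side, 37°C timed incubations. Cells washed with ice-cold buffer, solubilised (NaOH/SDS), counted. Values normalised to protein and mannitol-corrected. Concentration ratio used intracellular volume from 3-O-methyl-D-glucose uptake (1–10 mM, 300 min, phloridzin). n=3–5.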

[8] = test system: rat choroid plexus primary cell cultures; conditions: cited from earlier work
[9] = test system: SKPT cells; assay: Cellular compartment model: influx and efflux clearances of carnosine; type: in vitro ADME, rat
Summary of the method: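 A three-compartment (apical, cellular, basolateral) mass-balance model gave influx and efflux clearances (µl/min/mg protein). Transepithelial clearances came from 10 µM donor flux experiments. Each influx clearance equals the transcellular clearance divided by the steady-state fraction effluxed to the opposite compartment. These fractions came from efflux studies after 2 h apical loading.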

[10] = molecular target: T1, PEPT2; conditions: read-out: Km, PEPT2-mediated uptake; rat choroid plexus whole tissue; cited from earlier work
[11] = test system: SKPT cells; assay: Carnosine transepithelial transport across SKPT cell monolayers; type: in vitro ADME, rat; conditions: 10 µM in donor compartment, slope of transport vs time
Summary of the method: (§2)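 Filter-grown SKPT monolayers with apical pH 6.0 (MES/Tris) and basolateral pH 7.4 (HEPES/Tris) buffers at 37°C. 10 µM [3H]substrate with [14C]mannitol was placed in the apical or basolateral donor side. Receiver aliquots were taken over time for scintillation counting. Paracellular flux was corrected with mannitol, and clearances were obtained from flux relative to the 10 µM donor concentration. n=3–5.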

[12] = as above; type: in vitro ADME, rat; conditions: rat, basolateral-to-apical transcellular flux relative to apical-to-basolateral flux, 10 µM carnosine
Summary of the method: as §2

[13] = test system: basolateral transporter; assay: Concentration-dependent basolateral uptake of carnosine; type: in vitro ADME, rat
[14] = test system: SKPT cells; assay: Proton; type: in vitro ADME, rat; conditions: 15-min uptake, 10 µM, donor pH 5.5 to 7.4, basolateral pH 7.4
Summary of the method: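 The donor-side pH was varied from 5.5 to 7.4 while the opposite side was held at pH 7.4 (apical uptake) or pH 6.0 (basolateral uptake). Uptake of 10 µM [3H]substrate was measured over 15 min at 37°C. Values were compared with pH 7.4 by ANOVA and Dunnett's test. n=3–6.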

[15] = test system: SKPT cells; assay: Efflux studies after 2 hr apical preloading of SKPT monolayers; type: in vitro ADME, rat
Summary of the method: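 Monolayers loaded apically with 10 µM [3H]substrate and [14C]mannitol for 2 h at 37°C, then washed four times with ice-cold buffer. Substrate-free buffer was added to both sides (apical pH 6.0, basolateral pH 7.4) at 37°C. Apical (100 µl) and basolateral (300 µl) samples were taken at set times and replaced. Radioactivity is expressed as percent of cell content after loading. n=3–5.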

[16] = test system: SKPT cells; assay: Substrate stability studies in SKPT compartments; type: in vitro ADME, rat
Summary of the method: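 10 µM [3H]substrate applied apically or basolaterally (apical pH 6.0, basolateral pH 7.4) for 5–300 min at 37°C. Donor and receiver media were collected. Cells were washed, sonicated in water, extracted with an equal volume of acetonitrile, and centrifuged at 14,000 g for 10 min at 4°C. Reversed-phase C18 HPLC used isocratic 0.1 M NaH2PO4/0.075% heptafluorobutyric acid at 1 ml/min. Stability was taken from recovery and histidine appearance. n=3.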

[17] = substrate: NCCC(=O)N[C@@H](Cc1cnc[nH]1)C(=O)O; assay: Concentration-dependent apical uptake of carnosine; type: in vitro ADME, rat; conditions: other: 1–500 µM carnosine, 15-min uptake, pH 6.0, 37.0 °C
[18] = at 60 min, after 2 hr apical preloading with 10 µM
[19] = single exponential fit of efflux-time profile

Molecule: CN(CC(=O)O)C(=O)CN [GlySar, glycylsarcosine] (H-Gly-[Sar]-OH)
- reduction of apical uptake of carnosine [1]: 90%
- apical uptake relative to basolateral uptake ([2]; ref 37): about 5 ×
- apical uptake relative to basolateral uptake ([2]; ref 38): about 3.5 ×
- apical-to-basolateral transepithelial flux higher than reverse flux ([2]; ref 38): 28%
- reduction of basolateral uptake of carnosine [3]: 90–99%

Molecule: NCCC(=O)N[C@@H](Cc1cnc[nH]1)C(=O)O [carnosine, β-alanyl-L-histidine]
- ionized (NH3+) at pH 5.5 ([4]; pH 5.5): 95%
- ionized (NH3+) at pH 6.5 ([4]; pH 6.5): 65%
- ionized (NH3+) at pH 7.4 ([4]; pH 7.4): 15–20%
- Vmax, apical membrane uptake [5]: 659±27 pmol/mg/15min
- reduction of apical uptake of carnosine [1]: 96%
- Km [6]: 43 µM
- time over which uptake was linear, apical surface ([7]; 10 µM carnosine): 60 min
- time over which uptake was linear, basolateral surface ([7]; 10 µM carnosine): 30 min
- basolateral uptake plateau value ([7]; 10 µM carnosine introduced from basolateral compartment): 15 pmol/mg protein
- apical uptake plateau value ([7]; 10 µM carnosine, at 180–300 min): approximately 220 pmol/mg protein
- intracellular to extracellular concentration ratio, basolateral introduction ([7]; 10 µM extracellular): 0.8
- intracellular to extracellular concentration ratio, apical introduction ([7]; 10 µM extracellular, intracellular volume 2.0 µl/mg protein): 11
- apical efflux relative to basolateral efflux [8]: about 4 times
- intracellular to extracellular concentration ratio [8]: approximately 135
- CLBC/CLCA ratio [9]: 0.8
- CLBC/CLCB ratio [9]: 32
- CLCB/CLAC ratio [9]: 0.004
- Km [10]: 39 µM
- A-to-B transepithelial rate [11]: 1.99 pmol/min/mg protein
- B-to-A transepithelial rate [11]: 3.74 pmol/min/mg protein
- efflux ratio at 10 µM [12]: ~2
- Vmax, basolateral membrane uptake ([13]; 1–500 µM carnosine, 15-min uptake, pH 7.4): 27.4±1.3 pmol/mg/15min
- lower affinity of basolateral transporter compared to apical transporter ([13]; Km comparison): 2 fold
- lower capacity of basolateral transporter compared to apical transporter ([13]; Vmax comparison): 24 fold
- pH of maximal apical uptake [14]: 6.5
- cell-to-apical efflux relative to cell-to-basolateral efflux ([15]; SKPT cells): about 10 times
- carnosine effluxed from cell to apical compartment [15, 18]: about 40%
- carnosine effluxed from cell to basolateral compartment [15, 18]: about 4%
- fefflux.A (fraction effluxed to apical compartment at steady state) ([15]; single exponential fit): 0.66
- fefflux.B (fraction effluxed to basolateral compartment at steady state) ([15]; single exponential fit): 0.047
- carnosine effluxed from cellular to apical compartment at steady state [15, 19]: 66%
- carnosine effluxed to basolateral compartment at steady state [15, 19]: 4.7%
- reduction of basolateral uptake of carnosine [3]: 90–99%
- stability in donor compartment ([16]; apical or basolateral donor side, up to 300 min of incubation): remained intact
- intact in intracellular compartment at 60 min ([16]; intracellular compartment, 60 min): about 87%
- intact in intracellular compartment at 300 min ([16]; intracellular compartment, 300 min): 81%
- intact in intracellular compartment, first 15 min ([16]; intracellular compartment, first 15 min of incubation): > 94%

Molecule: CC1=C(C(=O)O)N2C(=O)[C@@H](NC(=O)[C@H](N)c3ccc(O)cc3)[C@H]2SC1 [cefadroxil]
- reduction of basolateral uptake of carnosine [3]: 90–99%

Molecule: N[C@@H](Cc1c[nH]cn1)C(=O)O [histidine, L-histidine]
- effect on apical uptake of carnosine ([1]; inhibitor 1, 2 and 5 mM): unaffected
- effect on basolateral uptake of carnosine [3]: unaffected

B1: PEPT2 (Rattus norvegicus) (protein)
chain: T1 sequence (Q63424 1-729)
- Km [17]: 49 ± 8 µM
